In ChEMBL document CHEMBL2434937, “Monoamine oxidase inhibitory activity of 3,5-biaryl-4,5-dihydro-1H-pyrazole-1-carboxylate derivatives” (Eur J Med Chem, 2013):

Assays:
[1] = target: T1, Amine oxidase [flavin-containing] A (Homo sapiens, UniProt P21397); assay: Reversible inhibition of human recombinant MAO-A expressed in baculovirus infected […] insect cells at 300 nM after 1 hr by centrifugation-ultrafiltration method
T1 sequence (P21397 whole entry): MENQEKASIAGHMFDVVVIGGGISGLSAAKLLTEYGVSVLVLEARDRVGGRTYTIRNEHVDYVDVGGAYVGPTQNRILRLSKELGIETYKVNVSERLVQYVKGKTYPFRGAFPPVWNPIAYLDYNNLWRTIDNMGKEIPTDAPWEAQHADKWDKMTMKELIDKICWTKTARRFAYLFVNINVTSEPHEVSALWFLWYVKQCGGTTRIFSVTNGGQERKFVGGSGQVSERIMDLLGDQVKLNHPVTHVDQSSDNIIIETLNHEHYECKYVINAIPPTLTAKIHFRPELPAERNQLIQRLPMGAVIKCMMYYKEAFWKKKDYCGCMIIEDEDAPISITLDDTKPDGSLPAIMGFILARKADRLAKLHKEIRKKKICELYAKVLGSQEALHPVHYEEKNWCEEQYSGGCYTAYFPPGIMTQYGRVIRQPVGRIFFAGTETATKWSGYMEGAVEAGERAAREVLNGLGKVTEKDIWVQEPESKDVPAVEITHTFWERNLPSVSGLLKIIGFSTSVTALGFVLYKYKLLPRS
Outline: (§1)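 Recombinant hMAO-A (baculovirus-infected BTI insect cells) preincubated with a single inhibitor concentration in 0.05 M sodium phosphate, pH 7.4, 1 h at 37°C. One aliquot kept at 4°C unwashed. Remainder ultrafiltered (30 kDa membrane, 9000x g, 20 min, 4°C), resuspended and spun twice more. Activity by Amplex Red/HRP H2O2 fluorescence. Percent inhibition vs vehicle controls, with and without washing.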

[2] = target: T1, Amine oxidase [flavin-containing] A; assay: Reversible inhibition of human recombinant MAO-A expressed in baculovirus infected […] insect cells at 300 nM incubated for 1 hr followed by compound washout by centrifugation-ultrafiltration method; outline: as §1

## O=C(NCCN1CCOCC1)c1ccc(Cl)cc1 [MOCLOBEMIDE]
[1]
  inhibition at 0.3 µM: 89%
[2]
  inhibition at 0.3 µM: 9.56%
